Active and inactive are the calls of the source.
Experiments:
Kocuria rhizophila = experiment: Antibacterial activity against Micrococcus luteus ATCC 9341 after 18 hrs; type: functional; settings: DC2201
How it was run: (§1)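 Bacterial cells suspended in Mueller-Hinton broth at a final density of […]. Incubated aerobically with compounds in DMSO at 37 °C for 18 h, alongside DMSO-only blank cultures and an ofloxacin positive control. MIC taken as the lowest concentration giving complete inhibition of visible growth.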

Trichophyton rubrum = experiment: Antifungal activity against Trichophyton rubrum ATCC 10218 after 48 hrs; type: functional, organism-based
How it was run: (§2)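 Fungi grown in Sabouraud dextrose broth with compounds for 48 h at 37 °C. Blank cultures received a limited amount of DMSO. Amphotericin B, dissolved in DMSO, served as the positive control.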

[1] = system: Staphylococcus epidermidis; experiment: Antibacterial activity against Staphylococcus epidermidis ATCC 12228 after 18 hrs; type: functional, organism-based; how it was run: as §1
Candida albicans = experiment: Antifungal activity against Candida albicans ATCC 1600 after 48 hrs; type: functional, organism-based; how it was run: as §2
Pseudomonas aeruginosa = experiment: Antibacterial activity against Pseudomonas aeruginosa ATCC 14502 after 18 hrs; type: functional, organism-based; how it was run: as §1
Staphylococcus aureus = experiment: Antibacterial activity against Staphylococcus aureus ATCC 25923 after 18 hrs; type: functional, organism-based; how it was run: as §1
Bacillus subtilis = experiment: Antibacterial activity against Bacillus subtilis ATCC 6633 after 18 hrs; type: functional, organism-based; how it was run: as §1
Escherichia coli = experiment: Antibacterial activity against Escherichia coli ATCC 25922 after 18 hrs; type: functional, organism-based; how it was run: as §1
Shigella flexneri = experiment: Antibacterial activity against Shigella flexneri ATCC 12022 after 18 hrs; type: functional, organism-based; how it was run: as §1
Saccharomyces = experiment: Antifungal activity against Saccharomyces sake ATCC 26421 after 48 hrs; type: functional, organism-based; how it was run: as §2
Nannizzia gypsea = experiment: Antifungal activity against Microsporum gypseum ATCC 14683 after 48 hrs; type: functional, organism-based; how it was run: as §2

Measured: Activity

CC1(C)[C@H](O)C[C@H](O)[C@]2(C)[C@H]3CC[C@@]4(C)[C@H](c5ccoc5)OC(=O)[C@H]5O[C@]54[C@]3(C)[C@H](O)C[C@@H]12
inactive: all assays above

C/C=C(\C)C(=O)O[C@H]1C(C)(C)[C@H](CC(=O)OC)[C@]2(C)C(=O)[C@@]1(O)C=C1C3=CC(=O)O[C@@H](c4ccoc4)[C@]3(C)CC[C@@H]12
inactive: all assays above

CC(=O)O[C@@H]1C[C@H](O)[C@]2(C)[C@H]3CC[C@@]4(C)[C@H](c5ccoc5)OC(=O)[C@H]5O[C@]54[C@]3(C)[C@H](OC(C)=O)C[C@H]2C1(C)C
inactive: all assays above

COC(=O)C[C@H]1C(C)(C)[C@H](OC(=O)C(C)C)[C@@H]2C=C3[C@H]([C@H](OC(C)=O)C[C@]4(C)[C@H]3CC(=O)O[C@H]4c3ccoc3)[C@@]1(C)C2=O
inactive: all assays above

COC(=O)C[C@H]1C(C)(C)C(=O)[C@@H]2CC3C4=CC(=O)O[C@@H](c5ccoc5)[C@]4(C)CC[C@@H]3[C@@]1(C)C2=O (stereo partly specified)
inactive: all assays above

CC(=O)O[C@H]1C[C@@H](OC(C)=O)C(C)(C)[C@@H]2C[C@@H](O)[C@]3(C)[C@H](CC[C@@]4(C)[C@H](c5ccoc5)OC(=O)[C@H]5O[C@@]534)[C@@]12C
inactive: all assays above

Reference: ChEMBL document CHEMBL1153729, “Structurally diverse limonoids from the fruits of Swietenia mahagoni” (2009)
